A word on the Ki: it is a measure of affinity in units of concentration, obtained from inhibition or displacement. A low value points to tighter binding.

The values that follow come from ChEMBL document CHEMBL1139504, “Discovery of the first potent, selective 5-hydroxytryptamine1D receptor antagonist” (J Med Chem, 2005).

The target in experiment [1] is 5-hydroxytryptamine receptor 2B (Homo sapiens, UniProt P41595). Briefly: Binding affinity for human 5-hydroxytryptamine 2B receptor.
Experiment [2] addresses 5-hydroxytryptamine receptor 1E (Homo sapiens, UniProt P28566). In words: Binding affinity for human 5-hydroxytryptamine 1E receptor.
Experiment [3] has as its target 5-hydroxytryptamine receptor 4 (Homo sapiens, UniProt Q13639). Briefly: Binding affinity for human 5-hydroxytryptamine 4 receptor.
Experiment [4] deals with 5-hydroxytryptamine receptor 2A (Homo sapiens, UniProt P28223). In words: Binding affinity for human 5-hydroxytryptamine 2A receptor. Put shortly: (§1)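 Radioligand displacement binding on cloned human receptors. Each determination lies within 0.3 log units of the mean.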
5-hydroxytryptamine receptor 2A, sequence (P28223 whole entry): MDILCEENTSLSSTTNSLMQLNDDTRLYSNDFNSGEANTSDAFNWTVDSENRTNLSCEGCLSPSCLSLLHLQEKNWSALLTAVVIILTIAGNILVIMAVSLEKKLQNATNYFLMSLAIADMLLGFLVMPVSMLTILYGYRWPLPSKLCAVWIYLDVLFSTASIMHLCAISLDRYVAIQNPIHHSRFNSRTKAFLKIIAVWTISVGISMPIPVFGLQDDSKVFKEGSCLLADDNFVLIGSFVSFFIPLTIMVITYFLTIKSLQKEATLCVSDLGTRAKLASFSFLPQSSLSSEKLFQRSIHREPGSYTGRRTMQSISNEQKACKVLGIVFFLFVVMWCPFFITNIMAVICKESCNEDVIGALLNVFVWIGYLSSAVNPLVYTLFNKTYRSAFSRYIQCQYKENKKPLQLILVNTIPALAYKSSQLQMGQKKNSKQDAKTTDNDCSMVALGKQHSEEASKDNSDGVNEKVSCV
The target of experiment [5] is T1, 5-hydroxytryptamine receptor 1F (Homo sapiens, UniProt P30939).
T1 sequence (P30939 whole entry): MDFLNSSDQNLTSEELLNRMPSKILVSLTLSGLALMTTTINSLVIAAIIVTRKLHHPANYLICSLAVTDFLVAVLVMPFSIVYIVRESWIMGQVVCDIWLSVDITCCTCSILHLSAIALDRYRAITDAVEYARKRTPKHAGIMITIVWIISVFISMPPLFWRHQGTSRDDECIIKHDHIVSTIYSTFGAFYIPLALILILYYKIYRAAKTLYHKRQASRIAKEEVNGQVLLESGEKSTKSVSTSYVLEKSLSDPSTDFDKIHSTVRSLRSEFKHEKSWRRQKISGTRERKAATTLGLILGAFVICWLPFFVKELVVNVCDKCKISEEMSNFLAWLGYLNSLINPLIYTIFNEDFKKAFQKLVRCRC
Briefly: Binding affinity for human 5-hydroxytryptamine 1F receptor.

Another experiment deals with D(2) dopamine receptor (Homo sapiens, UniProt P14416). In words: Binding affinity for human dopamine receptor D2.
D(2) dopamine receptor, sequence (P14416 whole entry): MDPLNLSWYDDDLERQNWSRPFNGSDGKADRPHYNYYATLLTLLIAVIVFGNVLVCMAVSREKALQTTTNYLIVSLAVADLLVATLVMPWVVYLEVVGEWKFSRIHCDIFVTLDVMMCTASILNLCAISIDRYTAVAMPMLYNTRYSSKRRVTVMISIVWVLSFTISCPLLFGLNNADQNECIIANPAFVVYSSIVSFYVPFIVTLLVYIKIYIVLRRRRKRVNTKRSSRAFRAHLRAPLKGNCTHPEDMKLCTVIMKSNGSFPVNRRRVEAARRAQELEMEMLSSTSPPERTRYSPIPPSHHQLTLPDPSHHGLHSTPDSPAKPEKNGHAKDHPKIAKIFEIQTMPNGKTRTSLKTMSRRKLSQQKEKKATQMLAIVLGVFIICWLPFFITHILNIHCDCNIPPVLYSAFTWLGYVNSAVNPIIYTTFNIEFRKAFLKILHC
Experiment [6] deals with T2, 5-hydroxytryptamine receptor 1A (Homo sapiens, UniProt P08908).
T2 sequence (P08908 whole entry): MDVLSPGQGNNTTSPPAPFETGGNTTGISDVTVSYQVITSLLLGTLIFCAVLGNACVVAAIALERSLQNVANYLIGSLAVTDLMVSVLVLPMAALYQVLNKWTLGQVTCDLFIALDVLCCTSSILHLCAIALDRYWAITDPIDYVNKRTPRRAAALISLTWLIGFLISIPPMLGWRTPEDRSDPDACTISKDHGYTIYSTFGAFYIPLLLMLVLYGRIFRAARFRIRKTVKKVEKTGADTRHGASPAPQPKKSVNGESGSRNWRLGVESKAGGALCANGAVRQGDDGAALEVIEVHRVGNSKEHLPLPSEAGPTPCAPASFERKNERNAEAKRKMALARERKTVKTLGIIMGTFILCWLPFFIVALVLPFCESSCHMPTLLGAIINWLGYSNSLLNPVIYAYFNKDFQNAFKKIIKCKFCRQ
Briefly: Displacement of [3H]WAY-100635 from human 5-hydroxytryptamine 1A receptor expressed in CHO cells. The experiment is classed as cell-based. The method in brief:
(§2)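 Radioligand displacement binding on membranes of cloned human receptors. Each determination lies within 0.3 log units of the mean.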
In general terms: Displacement assays read how much labelled ligand stays bound in the presence of the test substance.

In experiment [7] the target is T3, 5-hydroxytryptamine receptor 2C (Homo sapiens, UniProt P28335).
T3 sequence (P28335 whole entry): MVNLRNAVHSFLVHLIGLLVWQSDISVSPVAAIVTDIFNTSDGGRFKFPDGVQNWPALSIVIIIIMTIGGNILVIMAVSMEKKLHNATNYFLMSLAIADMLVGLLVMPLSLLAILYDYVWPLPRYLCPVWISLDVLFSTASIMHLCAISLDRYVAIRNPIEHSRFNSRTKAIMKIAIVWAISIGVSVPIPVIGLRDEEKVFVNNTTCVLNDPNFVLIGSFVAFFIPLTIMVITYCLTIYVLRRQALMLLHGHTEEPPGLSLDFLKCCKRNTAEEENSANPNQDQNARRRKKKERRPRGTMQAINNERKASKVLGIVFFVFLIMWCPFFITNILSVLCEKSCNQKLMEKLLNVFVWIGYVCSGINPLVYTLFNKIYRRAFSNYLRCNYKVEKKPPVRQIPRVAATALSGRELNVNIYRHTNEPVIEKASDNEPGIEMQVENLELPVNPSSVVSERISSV
In words: Binding affinity for human 5-hydroxytryptamine 2C receptor. The method in brief:
as §1

The target of experiment [8] is 5-hydroxytryptamine receptor 5A (Homo sapiens, UniProt P47898). Briefly: Binding affinity for human 5-hydroxytryptamine 5A receptor. The method in brief: as §1
5-hydroxytryptamine receptor 5A, sequence (P47898 whole entry): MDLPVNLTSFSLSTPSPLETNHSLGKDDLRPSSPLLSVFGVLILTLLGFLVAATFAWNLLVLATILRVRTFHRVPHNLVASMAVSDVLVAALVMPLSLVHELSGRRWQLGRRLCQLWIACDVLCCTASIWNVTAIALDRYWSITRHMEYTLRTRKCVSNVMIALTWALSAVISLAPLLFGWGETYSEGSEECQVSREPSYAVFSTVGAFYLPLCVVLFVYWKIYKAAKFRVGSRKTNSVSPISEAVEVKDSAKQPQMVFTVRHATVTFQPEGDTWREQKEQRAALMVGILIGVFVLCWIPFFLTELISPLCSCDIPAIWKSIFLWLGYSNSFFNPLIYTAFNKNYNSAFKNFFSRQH
The target of experiment [9] is 5-hydroxytryptamine receptor 6 (Homo sapiens, UniProt P50406). In words: Binding affinity for human 5-hydroxytryptamine 6 receptor.
5-hydroxytryptamine receptor 6, sequence (P50406 whole entry): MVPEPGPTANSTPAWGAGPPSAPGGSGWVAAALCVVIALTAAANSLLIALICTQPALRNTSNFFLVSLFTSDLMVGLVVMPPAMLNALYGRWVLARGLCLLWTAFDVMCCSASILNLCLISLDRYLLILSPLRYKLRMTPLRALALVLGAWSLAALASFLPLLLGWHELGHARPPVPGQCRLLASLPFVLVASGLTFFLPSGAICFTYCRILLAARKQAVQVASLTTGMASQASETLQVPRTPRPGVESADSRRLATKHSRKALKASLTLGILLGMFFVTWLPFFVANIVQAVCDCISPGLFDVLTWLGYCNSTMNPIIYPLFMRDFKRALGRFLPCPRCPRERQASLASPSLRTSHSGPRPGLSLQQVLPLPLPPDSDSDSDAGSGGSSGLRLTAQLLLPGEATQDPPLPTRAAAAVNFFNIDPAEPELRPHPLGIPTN
The target in experiment [10] is T4, 5-hydroxytryptamine receptor 1B (Homo sapiens, UniProt P28222). Briefly: Intrinsic activity for human 5-hydroxytryptamine 1B receptor in [35S]GTP-gamma-S, assay. The experiment is classed as functional. The method in brief:
(§3)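 [35S]GTPγS binding in recombinant cells with high receptor density expressing the human receptor. Ten-point half-log serial dilution gives the concentration–response. Intrinsic activity is expressed relative to the maximal response of the endogenous agonist 5-HT.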
For orientation: GTPγS resists hydrolysis and so accumulates on activated G proteins.

Experiment [11] has as its target T5, 5-hydroxytryptamine receptor 1D (Homo sapiens, UniProt P28221). In words: Displacement of [3H]5-HT from human 5-hydroxytryptamine 1D receptor expressed in CHO cells. It counts as cell-based. The method in brief: as §2
In experiment [12] the target is Sodium-dependent serotonin transporter (Rattus norvegicus, UniProt P31652). In words: Inhibition of [3H]5-HT binding to serotonin transporter in rat cortical synaptosomes. It counts as subcellular, Brain. Put shortly: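 Radioligand binding to serotonin transporter in rat cortical synaptosomes. Each determination lies within 0.3 log units of the mean.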
Sodium-dependent serotonin transporter, sequence (P31652 whole entry): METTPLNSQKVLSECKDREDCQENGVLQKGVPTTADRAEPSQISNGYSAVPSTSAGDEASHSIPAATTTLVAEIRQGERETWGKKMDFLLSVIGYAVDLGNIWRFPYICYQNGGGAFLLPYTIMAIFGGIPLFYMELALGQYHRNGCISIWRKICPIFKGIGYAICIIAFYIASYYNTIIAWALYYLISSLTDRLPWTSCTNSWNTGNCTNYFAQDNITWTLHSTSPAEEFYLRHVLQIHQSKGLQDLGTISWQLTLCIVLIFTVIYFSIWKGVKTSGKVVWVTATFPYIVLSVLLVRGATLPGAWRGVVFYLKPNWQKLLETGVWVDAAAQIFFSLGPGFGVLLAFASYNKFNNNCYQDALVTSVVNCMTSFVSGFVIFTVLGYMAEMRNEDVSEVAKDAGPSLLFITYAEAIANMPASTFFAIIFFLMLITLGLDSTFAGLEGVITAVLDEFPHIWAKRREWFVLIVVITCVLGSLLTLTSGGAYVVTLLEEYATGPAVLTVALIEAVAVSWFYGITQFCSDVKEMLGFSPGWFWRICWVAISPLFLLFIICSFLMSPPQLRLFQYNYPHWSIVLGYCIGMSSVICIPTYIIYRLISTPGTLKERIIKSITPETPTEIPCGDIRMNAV
The target in experiment [13] is T4, 5-hydroxytryptamine receptor 1B. In words: Displacement of [3H]5-HT from human 5-hydroxytryptamine 1B receptor expressed in CHO cells. It counts as cell-based. The method in brief:
as §2

Experiment [14] addresses Serotonin 1 receptors; 5-HT1B & 5-HT1D (Homo sapiens) (UniProt P28222+P28221). In words: Selectivity for human 5-hydroxytryptamine 1D receptor over 5-hydroxytryptamine 1B receptor. The experiment is classed as protein assay.
Another experiment addresses T6, D(4) dopamine receptor (Homo sapiens, UniProt P21917).
T6 sequence (P21917 whole entry): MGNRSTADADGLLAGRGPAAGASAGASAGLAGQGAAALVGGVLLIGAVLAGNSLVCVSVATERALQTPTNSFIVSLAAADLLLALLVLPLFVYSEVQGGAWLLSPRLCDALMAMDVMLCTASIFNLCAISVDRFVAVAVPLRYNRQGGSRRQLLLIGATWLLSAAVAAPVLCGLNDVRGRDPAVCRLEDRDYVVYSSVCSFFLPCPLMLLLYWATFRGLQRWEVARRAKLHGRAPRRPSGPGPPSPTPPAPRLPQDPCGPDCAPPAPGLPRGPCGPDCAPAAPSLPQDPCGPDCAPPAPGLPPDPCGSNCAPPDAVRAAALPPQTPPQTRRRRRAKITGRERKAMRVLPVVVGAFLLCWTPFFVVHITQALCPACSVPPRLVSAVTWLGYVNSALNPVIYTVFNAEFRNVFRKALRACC
Briefly: Binding affinity for human dopamine receptor D4.

Experiment [15] concerns the target Beta-2 adrenergic receptor (Homo sapiens, UniProt P07550). In words: Binding affinity for human beta-2 adrenergic receptor.
The target in the next experiment is D(3) dopamine receptor (Homo sapiens, UniProt P35462). In words: Binding affinity for human dopamine receptor D3.
D(3) dopamine receptor, sequence (P35462 whole entry): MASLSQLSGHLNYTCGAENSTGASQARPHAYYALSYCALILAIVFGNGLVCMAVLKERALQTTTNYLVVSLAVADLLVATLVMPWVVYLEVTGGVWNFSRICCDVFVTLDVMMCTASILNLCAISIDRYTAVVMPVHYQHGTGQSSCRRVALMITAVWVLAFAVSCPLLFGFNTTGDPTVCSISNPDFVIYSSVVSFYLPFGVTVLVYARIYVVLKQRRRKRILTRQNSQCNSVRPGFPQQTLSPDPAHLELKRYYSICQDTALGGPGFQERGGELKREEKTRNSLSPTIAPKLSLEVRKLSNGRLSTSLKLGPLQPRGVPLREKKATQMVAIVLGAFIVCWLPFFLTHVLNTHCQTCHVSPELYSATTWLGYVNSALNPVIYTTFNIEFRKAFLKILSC
The target of experiment [16] is 5-hydroxytryptamine receptor 7 (Homo sapiens, UniProt P34969). In words: Binding affinity for human 5-hydroxytryptamine 7 receptor.
5-hydroxytryptamine receptor 7, sequence (P34969 whole entry): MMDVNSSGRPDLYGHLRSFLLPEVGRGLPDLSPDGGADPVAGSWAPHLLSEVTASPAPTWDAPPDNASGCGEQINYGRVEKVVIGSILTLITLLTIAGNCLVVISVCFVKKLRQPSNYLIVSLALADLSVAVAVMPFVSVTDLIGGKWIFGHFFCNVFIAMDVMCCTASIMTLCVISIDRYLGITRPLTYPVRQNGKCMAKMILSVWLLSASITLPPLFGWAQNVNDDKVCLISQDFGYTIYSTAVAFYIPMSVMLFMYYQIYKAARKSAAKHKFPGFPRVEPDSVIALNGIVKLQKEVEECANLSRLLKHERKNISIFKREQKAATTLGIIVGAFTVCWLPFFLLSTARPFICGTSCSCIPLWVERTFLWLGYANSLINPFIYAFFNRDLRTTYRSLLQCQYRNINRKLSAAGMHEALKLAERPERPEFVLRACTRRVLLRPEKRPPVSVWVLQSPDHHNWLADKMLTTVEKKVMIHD
Experiment [17] has as its target T7, 5-hydroxytryptamine receptor 1A (Homo sapiens) (UniProt P08908).
T7 sequence (whole entry): T2 sequence (P08908 whole entry)
Briefly: Intrinsic activity for human 5-hydroxytryptamine 1A receptor in [35S]GTP-gamma-S, assay; […]. The experiment is classed as functional. The method in brief: as §3

Experiment [18] concerns the target T8, Alpha-1B adrenergic receptor (Homo sapiens, UniProt P35368).
T8 sequence (P35368 whole entry): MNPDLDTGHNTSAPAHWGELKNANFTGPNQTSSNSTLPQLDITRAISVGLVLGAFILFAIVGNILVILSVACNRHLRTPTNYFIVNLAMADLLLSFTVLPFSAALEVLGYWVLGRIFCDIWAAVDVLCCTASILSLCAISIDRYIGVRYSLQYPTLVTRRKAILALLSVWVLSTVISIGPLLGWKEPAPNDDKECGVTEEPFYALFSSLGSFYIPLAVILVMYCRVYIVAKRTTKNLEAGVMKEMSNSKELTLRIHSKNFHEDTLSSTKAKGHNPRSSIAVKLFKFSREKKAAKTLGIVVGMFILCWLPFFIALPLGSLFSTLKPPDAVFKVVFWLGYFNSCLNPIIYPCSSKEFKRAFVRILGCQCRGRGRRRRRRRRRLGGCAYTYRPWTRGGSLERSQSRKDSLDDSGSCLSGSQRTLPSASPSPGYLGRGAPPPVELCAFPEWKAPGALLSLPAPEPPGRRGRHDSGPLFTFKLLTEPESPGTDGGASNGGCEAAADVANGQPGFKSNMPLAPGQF
In words: Binding affinity for human alpha-1B adrenergic receptor.

In experiment [19] the target is T5, 5-hydroxytryptamine receptor 1D.

Some results are limits rather than exact numbers.

T4 sequence (P28222 whole entry): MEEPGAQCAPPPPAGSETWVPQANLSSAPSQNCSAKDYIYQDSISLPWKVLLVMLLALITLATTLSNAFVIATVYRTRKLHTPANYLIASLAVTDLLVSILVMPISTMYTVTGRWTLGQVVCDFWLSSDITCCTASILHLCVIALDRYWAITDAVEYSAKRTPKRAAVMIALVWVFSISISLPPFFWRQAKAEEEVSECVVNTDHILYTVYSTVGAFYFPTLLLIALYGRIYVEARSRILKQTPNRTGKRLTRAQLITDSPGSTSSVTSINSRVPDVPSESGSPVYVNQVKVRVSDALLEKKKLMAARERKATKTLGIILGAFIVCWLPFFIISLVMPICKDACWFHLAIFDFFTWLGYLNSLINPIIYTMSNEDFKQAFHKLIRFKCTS
T5 sequence (P28221 whole entry): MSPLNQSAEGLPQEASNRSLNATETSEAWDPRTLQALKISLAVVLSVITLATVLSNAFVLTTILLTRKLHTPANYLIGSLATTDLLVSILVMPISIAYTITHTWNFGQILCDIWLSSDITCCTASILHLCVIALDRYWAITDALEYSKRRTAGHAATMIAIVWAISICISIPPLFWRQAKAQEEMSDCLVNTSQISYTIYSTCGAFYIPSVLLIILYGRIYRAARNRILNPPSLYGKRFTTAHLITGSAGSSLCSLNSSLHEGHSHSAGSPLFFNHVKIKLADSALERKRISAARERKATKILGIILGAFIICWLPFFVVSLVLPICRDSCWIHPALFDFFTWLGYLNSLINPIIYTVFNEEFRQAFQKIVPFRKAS
Beta-2 adrenergic receptor, sequence (P07550 whole entry): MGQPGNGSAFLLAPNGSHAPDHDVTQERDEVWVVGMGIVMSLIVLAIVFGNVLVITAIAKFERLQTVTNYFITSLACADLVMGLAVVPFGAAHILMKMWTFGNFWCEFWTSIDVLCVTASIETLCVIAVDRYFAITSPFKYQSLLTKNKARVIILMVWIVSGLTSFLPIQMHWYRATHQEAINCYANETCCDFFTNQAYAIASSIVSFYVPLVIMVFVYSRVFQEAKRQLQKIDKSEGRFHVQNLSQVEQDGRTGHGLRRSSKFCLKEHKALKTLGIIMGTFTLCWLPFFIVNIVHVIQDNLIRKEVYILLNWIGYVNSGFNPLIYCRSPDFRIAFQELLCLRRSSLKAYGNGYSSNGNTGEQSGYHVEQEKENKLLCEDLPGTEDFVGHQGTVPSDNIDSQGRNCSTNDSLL
5-hydroxytryptamine receptor 2B, sequence (P41595 whole entry): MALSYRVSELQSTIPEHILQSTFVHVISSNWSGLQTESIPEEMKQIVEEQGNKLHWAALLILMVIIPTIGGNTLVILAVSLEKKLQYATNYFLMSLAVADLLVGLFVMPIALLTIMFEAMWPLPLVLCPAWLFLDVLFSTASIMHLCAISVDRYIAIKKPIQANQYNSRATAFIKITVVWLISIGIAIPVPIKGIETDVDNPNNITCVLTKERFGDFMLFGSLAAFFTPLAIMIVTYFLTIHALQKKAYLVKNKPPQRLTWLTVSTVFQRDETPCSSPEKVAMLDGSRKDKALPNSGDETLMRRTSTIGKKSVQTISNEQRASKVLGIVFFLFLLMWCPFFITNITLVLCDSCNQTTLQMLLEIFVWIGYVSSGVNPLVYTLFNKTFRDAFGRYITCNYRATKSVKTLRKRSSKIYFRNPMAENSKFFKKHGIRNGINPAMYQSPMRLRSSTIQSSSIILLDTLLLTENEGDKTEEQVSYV

For the compound `Cc1ccc2c(OCCN3CCN(Cc4cccc5cccnc45)CC3)cccc2n1`, the inhibitory constant (Ki) in experiment [1] is 1260 nM; in [2] it was > 10000 nM; in experiment [3], > 5010 nM; in experiment [4], > 2510 nM; in experiment [5] it was 2000 nM; at D(2) dopamine receptor it was 3160 nM. The Ki in [6] was 316 nM; in [7], 3160 nM; in experiment [8], 3160 nM; in [9], > 10000 nM; in experiment [11], 0.794 nM; in experiment [12], 316 nM. Moreover, the inhibition constant (Ki) in experiment [13] is 200 nM; at D(4) dopamine receptor, > 10000 nM; in experiment [15] it was 2000 nM; at D(3) dopamine receptor, 1000 nM; in [16], 501 nM; in [18] it was 1000 nM. The IA amounted to 0.3 in [10], 0 in [17] and 0 in experiment [19]. This compound also had a Selectivity in [14] of 251.
